NR2E3 ag-1 – activates human photoreceptor nuclear receptor NR2E3 | Q9Y5X4 | GST-NR2E3/biotin-RetCOR TR-FRET, 1536-well | inhibition of corepressor binding, % at 4.78 µM | hit rate 0.12% among 320,000;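 active = percent inhibition above the cutoff of mean plus 3 SD of all tested compounds, set per screening campaign, cut at about 20% in these data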;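 also: 0% = DMSO wells and 100% = biotin wells as full block of FRET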
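Material: NR2E3–RetCOR corepressor complex | Quantity: 1.35 nM GST-tagged NR2E3 final | Schedule: 5 h at 4 °C | Replication: Singlicate compound wells | Reagent: RetCOR corepressor, biotinylated, 7 nM | Controls: Biotin wells as high control, 0.6% DMSO wells as low control | Signal: TR-FRET, Eu(K)-anti-GST donor, streptavidin-D2 acceptor, ex 340, em 617/671 nm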
MC4R ag barr – activates human MC4R beta-arrestin recruitment; P32245; U2OS MC4R beta-arrestin complementation, luminescence; percent of melanotan II response, DMSO zero; activation, % at 8.9 µM; hit rate 0.98% among 360,000;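 active = activation above a per-plate cutoff, the mean activation of sample wells on that plate plus 3 SD, cut at about 8% in these data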
Target sequence (P32245 whole entry, looked up): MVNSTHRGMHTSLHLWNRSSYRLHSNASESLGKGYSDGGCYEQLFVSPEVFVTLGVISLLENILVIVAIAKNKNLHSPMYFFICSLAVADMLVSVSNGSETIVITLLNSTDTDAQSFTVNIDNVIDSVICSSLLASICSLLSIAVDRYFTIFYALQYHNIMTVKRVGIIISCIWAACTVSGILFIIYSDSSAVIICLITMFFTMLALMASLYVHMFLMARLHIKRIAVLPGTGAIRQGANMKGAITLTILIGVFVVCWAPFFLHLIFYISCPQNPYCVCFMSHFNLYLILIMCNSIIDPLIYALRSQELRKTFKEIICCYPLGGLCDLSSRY
PG9 Ab binder – binds the HIV-1 gp120 antibody PG9 | TR-FRET gp120-PG9 antibody binding | inhibition, % at 6.7 µM | hit rate 0.43% among 360,000; in the data active = inhibition above about 8.5%
NR1D1 modulator – modulates human Rev-erb alpha binding to DNA; P20393; Rev-erbα–FITC-DNA binding, fluorescence polarization, 90 min; activity, % at 10 µM; hit rate 0.79% among 370,000; AID 1259318;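 active = activity above about 14%, limit read from the data; passing the limit was not always enough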;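 also: 0% = DMSO wells with 35 nM protein and 100% = DMSO wells with 750 nM protein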
MC4R antagonist – blocks human MC4R cAMP signaling | inhibition, % at 6.5 µM | MC4R-expressing cells, MTII-stimulated cAMP, LANCE TR-FRET | hit rate 0.48% among 360,000 | P32245;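 active = inhibition above its plate's cutoff, the mean of tested wells on that plate plus 3 SD, cut at about 29% in these data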;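 also: 0% = Melanotan II alone and 100% = Melanotan II plus saturating MCL0020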
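System: U2OS-MC4R stable cell line; Technique: Eu-cAMP/anti-cAMP TR-FRET, emission 671 nm; Repeats: single well per compound; Also added: Melanotan II; Dosing: one concentration, 6.5 µM nominal; Schedule: 30-min compound, 1-h challenge, 1-h detection, room temperature.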
NR2E3 ag-2 – activates human NR2E3 receptor; CHO-S Gal4-NCOR/VP16-NR2E3 two-hybrid, luciferase; inhibition of corepressor binding, % at 3.98 µM; hit rate 0.35% among 360,000;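 active = inhibition above the mean of all tested compounds plus 3 SD, cut at about 70% in these data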;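 also: 0% = DMSO with NR2E3 transfected cells and 100% = cells lacking NR2E3 construct; higher means lower luciferase signal from less NR2E3 corepressor binding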
PG9 bind confirm – PG9 antibody binding, confirmed | shares compounds with PG9 Ab binder | TR-FRET PG9 antibody binding, biochemical | inhibition, % at 6.7 µM | hit rate 90% among 1,500 | AID 651571; in the data active = inhibition above about 9%
PGV04 Ab binding – PGV04 control antibody binding, counter-screen; shares compounds with PG9 Ab binder; TR-FRET PGV04 antibody-gp120 binding, biochemical; hit rate 95% among 1,500; inhibition, % at 6.7 µM; in the data active = inhibition above about 9.5%
PG9 bind DR – small molecules binding HIV-1 gp120 antibody PG9; shares compounds with PG9 Ab binder; IC50, µM; TR-FRET PG9 antibody-gp120 binding inhibition; 95 tested, under 10 active; in the data active = IC50 below about 10 µM
PGV04 DR counter – binds control antibody PGV04 in PG9 counter-screen | shares compounds with PG9 Ab binder | TR-FRET binding to control antibody PGV04 | IC50, µM | hit rate 20% among 95
PG126 binding DR – PG126 binding, dose response counter-screen | shares compounds with PG9 Ab binder | TR-FRET binding to antibody PG126, counterscreen | IC50, µM | hit rate 20% among 95
NR1D1 mod conf – confirmation of modulators of human Rev-erb alpha DNA binding | shares compounds with NR1D1 modulator | Rev-erb alpha FITC-DNA binding, fluorescence polarization, 90 min | activation, % at 25 µM | hit rate 61% among 3,000 | AID 1259319;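 active = activation at or above a set limit, or at least 3 SD above the negative control mean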;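 also: 0% = 35 nM protein with DMSO and 100% = 750 nM protein high control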
RORg DNA counter – RORgamma DNA-binding activity, dose-response counter-screen. shares compounds with NR1D1 modulator. purified RORgamma protein-FITC-DNA binding, fluorescence polarization. IC50, µM. hit rate 8% among 910;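 active = Compounds whose fitted half-maximal concentration for disrupting protein-DNA binding is below 10 micromolar; the record names Rev-erb in its text, so the target is in doubt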
Active calls of the source: *; i = inactive; x = no result shown. Sampled rows, rich in hits. Any-hit rate of the full collection: about 2.7%. Rule as the data show it, unless noted: active = IC50 below about 9 µM; inactive = the rest.

SMILES	NR2E3 ag-1	MC4R ag barr	PG9 Ab binder	NR1D1 modulator	MC4R antagonist	NR2E3 ag-2	PG9 bind confirm	PGV04 Ab binding	NR1D1 mod conf	RORg DNA counter	others
CCCC(=O)Nc1ccc(N2CCN(C(=O)c3ccccc3C)CC2)cc1	-1	1	-3	-3	7	11	x	x	x	x
COc1ccc(-c2csc(NC(=S)NC(=O)/C=C/c3ccco3)n2)cc1Br	-6	-1	1	-3	-18	-22	x	x	x	x
COc1ccc2c(C)cc(SCC(=O)Nc3ncc(Cl)cc3Cl)nc2c1	0	-2	14*	119*	-4	-4	37*	53*	56*	>40
COc1ccc(-c2nn(C)c3sc(C(=O)NCc4ccco4)cc23)cc1OC	10	7	10*	58*	16	9	13*	18*	52*	i
COc1ccc2c(-c3ccccc3)cc(SCC(=O)NC(N)=O)nc2c1	4	-1	17*	40*	6	-6	28*	65*	14	x
CN(C)S(=O)(=O)Oc1ccsc1C(=O)Nc1cccc(Cl)c1Cl	1	-2	-2	3	11	-9	x	x	x	x
CCC1Sc2ccc(S(=O)(=O)CCC(=O)Nc3ccc(C(=O)OC)cc3)cc2NC1=O (centres undefined)	1	-4	1	-5	2	-9	x	x	x	x
COc1ccc(OC)c(Nc2nc(-c3ccccc3O)nc3ccccc23)c1	1	-1	50*	327*	5	-12	51*	75*	224*	>40
COc1ccc(CC(=O)OCc2cc3ccc(C)cc3[nH]c2=O)cc1	1	5	17*	34*	4	-28	18*	30*	31*	x
Cc1nc(SCC(=O)Nc2ccc(F)cc2)c2oc3ccccc3c2n1	-1	2	45*	220*	9	-1	78*	85*	233*	>40
COc1cc(C(=O)Nc2sc3c(c2C(=O)NCc2ccco2)CCCC3)cc(OC)c1OC	4	6	-1	27*	15	-31	x	x	3	x
COc1ccc(C(=O)Nc2ccc(NC(=O)c3cc(OC)c(OC)c(OC)c3)cn2)cc1	3	-2	20*	20*	7	-19	15*	20*	2	x
O=[N+]([O-])c1ccc(N/N=C/c2sc(N3CCOCC3)nc2-c2ccccc2)c(S(=O)(=O)Nc2ccc(Cl)cc2)c1	x	-2	0	14	25	14	x	x	x	x
CC(C)C(c1nnnn1Cc1ccco1)N1CCC(C(N)=O)CC1 (centres undefined)	1	0	-1	-1	1	2	x	x	x	x
COc1ccccc1CN1CCCC(CN(CCN(C)C)C(=O)C2CCCC2)C1 (centres undefined)	0	1	0	0	4	26	x	x	x	x
C=CCn1c(SCC(=O)c2ccccc2)nnc1-c1cc2ccccc2o1	-1	2	-3	-6	0	-13	x	x	x	x
COc1ccc(C=O)cc1Cn1c(=O)n(CCC(=O)NCc2ccco2)c(=O)c2sccc21	3	-1	14*	-4	12	9	7	17*	x	x
COC(=O)c1cc(Cl)c(NC(=O)c2cc3ccccc3o2)cc1OC	-10	1	8.7*	28*	-5	-41	5	38*	0	x
CCc1nnc(NC(=O)CSc2nc3cc4c(cc3cc2C)OCCO4)s1	0	1	12*	47*	4	10	25*	43*	47*	>40
CCOC(=O)c1nn(-c2ccc(F)cc2)c(=O)cc1OCC(=O)Nc1cccc(C)c1	2	1	11*	101*	7	20	x	x	93*	>40
O=C(Nc1nc(=O)c2ccccc2s1)c1ccc(F)cc1	-14	5	42*	79*	12	-33	66*	78*	70*	>40
O=C(/C=C/c1cccs1)N1CCN(c2ccc(O)cc2)CC1	0	-1	-2	3	-13	-9	x	x	x	x
Cc1ccc(-n2nc3cc(C)c(NC(=S)NC(=O)/C=C/c4ccco4)cc3n2)cc1	3	2	0	-10	11	-31	x	x	x	x
Cn1cccc1C(=O)NC(=O)COC(=O)c1ccc(S(C)(=O)=O)c([N+](=O)[O-])c1	x	-2	x	x	-17	-10	x	x	x	x
C#CCNC(=O)C[C@@H]1C(=O)N(Cc2ccc(OC)cc2)/C2=C/CCCCC[C@@]21C(=O)OCC	x	x	x	-1	x	x	x	x	x	x
SMILES	NR2E3 ag-1	MC4R ag barr	PG9 Ab binder	NR1D1 modulator	MC4R antagonist	NR2E3 ag-2	PG9 bind confirm	PGV04 Ab binding	NR1D1 mod conf	RORg DNA counter	others
COc1ccc(-c2cc(-c3ccc(Br)cc3)nc3ncnn23)cc1OC	7	7	13*	25*	1	16	12*	20*	8	x
Cn1c(=O)c2c([nH]c(=O)n2C)n(C)c1=O	1	0	-1	-2	5	-9	x	x	x	x
COCCCn1c(=O)/c(=C/c2ccccc2OC(F)F)s/c1=C(\C#N)C(=O)NCCOC	x	0	0	3	1	8	x	x	x	x
CC(=O)Nc1ccc(S(=O)(=O)N(C)CC(=O)OCC(=O)NNC(=O)c2ccccc2F)cc1	-6	-2	0	-3	-1	-18	x	x	x	x
CC(=O)c1ccc(NC(=O)COC(=O)CCN2C(=O)c3cccc([N+](=O)[O-])c3C2=O)cc1	2	-4	-1	5	22	-4	x	x	x	x
COc1cccc(C(=O)Nc2nnc(-c3ccc(OC)cc3OC)s2)c1	1	1	31*	32*	10	-7	31*	41*	15	x
O=C(Nc1ccc(NC(=O)c2ccco2)nc1)c1ccco1	-4	-2	0	0	-4	-98	x	x	x	x
COc1ccc(-c2nc(NC(=O)c3ccc(OCC(=O)N4CCOCC4)c(OC)c3)sc2C)cc1	7	3	-1	-1	1	12	x	x	x	x
O=C(C1CCCN(S(=O)(=O)c2ccccc2)C1)N1CCN(c2ccccc2)CC1 (centres undefined)	-4	0	-2	-2	-4	-22	x	x	x	x

Bioassay records deposited in PubChem BioAssay by several laboratories.
